Results reported in ChEMBL document CHEMBL1148474, “Small molecule mitochondrial F1F0 ATPase hydrolase inhibitors as cardioprotective agents. Identification of 4-(N-arylimidazole)-substituted benzopyran derivatives as selective hydrolase inhibitors” (J Med Chem, 2004).

Experiments:
[1] = Inhibitory concentration towards rat mitochondrial F1F0-ATP synthase using a hexokinase / glucose-6-phosphate dehydrogenase coupled assay
Method in brief: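 ATP synthesis was run in 10 mM HEPES pH 8. Diluted enzyme was mixed with glucose, MgCl2, KPO4, potassium succinate and AMP (to block adenylate kinase) and incubated 30 min with gentle shaking. Inhibitor was then added from 50% DMSO (final DMSO 5%) for 15 min. Coupling enzymes started the reaction, and the rise in A340 was monitored.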

[2] = Inhibitory concentration towards rat mitochondrial F1F0-ATP synthase using a pyruvate kinase / lactate dehydrogenase system
[3] = target: Mitochondrial F1F0 ATP synthase (Rattus norvegicus); assay: Inhibitory concentration towards rat mitochondrial F1F0 ATP hydrolase using a pyruvate kinase / lactate dehydrogenase system

Row | SMILES | IC50 [1] [µM] | IC50 [2] [µM] | IC50 [3] [µM]
1 | CC1(C)Oc2ccc(C#N)cc2[C@@H](/N=C(\NC#N)Nc2ccc(Cl)cc2)[C@@H]1O | 30 | > 100 | 
2 | CC1(C)Oc2ccc(C#N)cc2C(N(Cc2ncc[nH]2)c2ccc(Cl)cc2)C1O (racemic) |  |  | 470
3 | COc1ccc(Cl)cc1C(=O)NCCc1ccc(S(=O)(=O)NC(=O)NC2CCCCC2)cc1 [GLYBURIDE] | > 100 |  | 
4 | CC1(C)Oc2ccc(C#N)cc2[C@@H](N(Cc2ncc[nH]2)c2ccc(Cl)cc2)[C@@H]1O | 3.8 |  | 0.24
5 | CC1(C)Oc2ccc(C#N)cc2[C@H](/N=C(/NC#N)Nc2ccc(Cl)cc2)[C@H]1O | 12 |  | > 100
6 | CC1(C)Oc2ccc(C#N)cc2[C@H](N(Cc2ncc[nH]2)c2ccc(Cl)cc2)[C@H]1O [BMS-191095] | 4 |  | 0.48
7 | CC1(C)Oc2ccc(S(=O)(=O)N3CCCCC3)cc2[C@H](N(Cc2ncc[nH]2)c2ccc(Cl)cc2)[C@H]1O | 18 |  | 
8 | CC1(C)Oc2ccc(C#N)cc2[C@@H](N(Cc2ncc[nH]2)c2ccccc2)[C@@H]1O |  |  | 4.2
9 | CC1(C)Oc2ccc(C#N)cc2[C@H](N(Cc2ncc[nH]2)c2ccccc2)[C@H]1O |  |  | 2
10 | CC1(C)Oc2ccc(C#N)cc2[C@H](N(Cc2ncco2)c2ccccc2)[C@H]1O |  |  | > 100
11 | CC1(C)Oc2ccc(C#N)cc2C(Nc2ccc(Cl)cc2)C1O (racemic) |  |  | 45
